Sampled rows, rich in hits. Any-hit rate of the full collection: about 3.1%.
GPR7 antagonist: blocks human GPR7 receptor signaling; P48145; GPR7-expressing cells, fluorescence antagonist assay; inhibition, % at 4.4 µM; 290,000 compounds, 1.1% hits; AID 1861; in the data active means inhibition above about 16%, passing the limit was not always enough;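 further: cells stimulated with the agonist NPW; 0% = agonist with vehicle and 100% = vehicle without agonist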
Target sequence (P48145 whole entry, looked up): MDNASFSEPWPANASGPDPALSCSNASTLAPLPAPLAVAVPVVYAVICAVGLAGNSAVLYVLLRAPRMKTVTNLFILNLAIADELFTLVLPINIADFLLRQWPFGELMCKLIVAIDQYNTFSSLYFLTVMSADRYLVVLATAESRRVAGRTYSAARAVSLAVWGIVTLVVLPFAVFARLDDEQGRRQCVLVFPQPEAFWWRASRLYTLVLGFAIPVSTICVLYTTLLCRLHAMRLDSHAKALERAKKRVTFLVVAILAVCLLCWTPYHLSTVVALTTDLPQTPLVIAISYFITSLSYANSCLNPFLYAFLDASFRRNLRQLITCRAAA
OX1R antag-1: OX1R (human) antagonism | O43613 | OX1R-expressing cells, FRET antagonist read-out | inhibition, % at 6.6 µM | 330,000 compounds, 1.8% hits | AID 485270; in the data active means inhibition mostly above about 38%, no sharp cut-off; inactive means mostly below about 40%;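 further: 0% = agonist challenge alone and 100% = reference antagonist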
GalR3 antagonist: antagonists of human GalR3; O60755; HEK293 GalR3-CNG cAMP membrane potential fluorescence; galR3 body fused to GalR1 C-terminus; inhibition, % at 3 µM; 360,000 compounds, 0.44% hits; AID 651719;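 active means inhibition above the screen-wide average plus 3 SD, cut at about 13% in these data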;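 further: forskolin and galanin both at EC90 stimulate the cells; cAMP rise reported by CNG channel membrane potential dye signal; 0% = forskolin plus galanin with DMSO and 100% = forskolin alone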
Target sequence (O60755 1-299 limits assumed): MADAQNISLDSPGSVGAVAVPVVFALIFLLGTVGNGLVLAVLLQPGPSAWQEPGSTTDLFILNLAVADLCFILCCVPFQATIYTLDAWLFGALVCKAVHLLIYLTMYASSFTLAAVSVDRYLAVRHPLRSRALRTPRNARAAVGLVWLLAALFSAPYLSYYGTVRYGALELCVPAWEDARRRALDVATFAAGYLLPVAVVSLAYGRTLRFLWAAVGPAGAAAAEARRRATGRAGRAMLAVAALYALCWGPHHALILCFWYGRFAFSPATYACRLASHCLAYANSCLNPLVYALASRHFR
CHO parental Ca: signal in parental CHO cells, OX1R antagonist counter-screen | parental CHO-K1, ATP-induced calcium, Fluo-8 fluorescence | inhibition, % at 5.6 µM | 330,000 compounds, 0.63% hits | AID 463079;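 active means inhibition above that plate's mean sample inhibition plus 3 SD, cut at about 26% in these data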;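 further: 0% = ATP-challenged DMSO wells and 100% = DMSO wells without ATP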
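test system = CHO parental line | reagent = ATP stimulus | measured by = intracellular calcium via Fluo-8 no-wash fluorescent dye | control set = ATP and no-ATP DMSO wells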
OX1R antag-2: antagonists of human orexin 1 receptor; CHO/OX1R cells, Fluo-8 calcium fluorescence, orexin A; 330,000 compounds, 0.43% hits; inhibition, % at 5 µM; O43613;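 active means inhibition above its plate's threshold, mean inhibition of all tested compounds on the plate plus 3 SD, cut at about 37% in these data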;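 further: 0% = orexin A challenge wells and 100% = SB-334867-A antagonist wells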
* marks the source's active call; other numbers are inactive results; nt = not tested or not shown.

SMILES | GPR7 antagonist | OX1R antag-1 | GalR3 antagonist | CHO parental Ca | OX1R antag-2
COc1ccc2[nH]c(=O)c(CNc3cccc(C)c3)cc2c1 | 2.5 | 47.9* | 4.4 | -16.9 | -14.4
COCCCn1c(=NC(=O)c2ccccc2)c(C#N)cc2c(=O)n3cccc(C)c3nc21 | -14.0 | 55.2* | -1.8 | 9.9 | 1.6
Cc1cc2nn(-c3cccc4ccccc34)nc2cc1NC(=O)c1cccs1 | 0.6 | 56.9* | -6.4 | -6.9 | -0.6
Cc1cc2c(sc3c(C)ccc(C)c32)c(C)n1 | 1.6 | 8.5 | -1.9 | -15.9 | -9.2
O=C(CCC(=O)c1ccc(F)cc1)OCc1nnc(-c2ccc([N+](=O)[O-])cc2)o1 | nt | 41.2* | -5.9 | -8.9 | -1.5
CCCCCc1ccc(OCCCC[n+]2ccccc2)c(CCCCC)c1 | -19.6 | 23.9 | nt | 8.7 | 31.2
COc1cc(C(=O)NCCOc2cc(C)cc(C)c2)cc(OC)c1OC | 17.8 | 7.7 | -8.5 | -10.7 | -8.7
CCc1ccc[n+](-c2[nH]c(=O)sc2/C=N/N=C(\[O-])c2ccncc2)c1 | -4.9 | 40.0* | -7.1 | -6.7 | -14.3
OC(c1cccc(Cl)c1)c1ncc(-c2ccccc2Cl)[nH]1 (stereo not given) | nt | nt | -1.1 | nt | nt
CC1(C)CC(NCCN2CCN(C3=CC(=C(C#N)C#N)CC(C)(C)C3)CC2)=CC(=C(C#N)C#N)C1 | -4.0 | 8.5 | -2.8 | -13.3 | -13.7
Cc1ccccc1NC1=C/C(=N\S(=O)(=O)c2ccc(C(=O)O)cc2)c2ccccc2C1=O | -14.3 | 59.3* | -6.4 | 1.7 | -14.7
Cc1ccc(S(=O)(=O)N2CCN(C(=O)CCC(=O)NCc3ccc(F)cc3)CC2)cc1 | -11.3 | 15.2 | -10.2 | -2.0 | -20.6
COc1cc2c(cc1OC)/C(=C/C(=O)c1cccc([N+](=O)[O-])c1)NCC2 | -22.1 | 27.8 | 11.3 | -25.6 | -38.6
CCOc1cc(CN2CCc3c([nH]c4ccccc34)C2)ccc1OC | -14.9 | nt | -13.7 | nt | nt
Cc1[nH]c2ccccc2c1/C=N/Nc1ccccc1[N+](=O)[O-] | -16.0 | 66.6* | -5.7 | -17.6 | 1.6
CCCNC(=S)N1CCN(Cc2ccc3c(c2)OCO3)CC1 | 5.4 | 18.7 | -4.2 | -8.6 | -7.0
Cc1cccc(CN2CCN(Cc3nc4c(s3)CCCC4)CC2CCO)n1 (stereo not given) | -15.7 | 3.1 | -2.6 | -21.2 | -36.1
O=C1N=C(N2CCCCC2)S/C1=C\c1ccncc1 | -15.2 | 45.0* | -5.9 | -1.8 | -0.8
COCCCNC1=C(Cl)C(=O)c2ccccc2C1=O | -7.6 | 56.2* | -3.2 | -6.6 | -1.2
Cc1ccnc(NC(=O)COc2ccc(Cl)cc2)n1 | 19.4* | 9.9 | -4.4 | -13.5 | 5.0
Cc1cc(NC(=O)CCC(=O)N(CCC(C)C)C(C(=O)NC2CCCC2)c2ccccc2C)no1 (stereo not given) | -1.4 | 36.2 | -8.3 | -19.9 | -52.9
COC(=O)c1ccc(OC(=O)CCN2C(=O)C3C4c5ccccc5C(c5ccccc54)C3C2=O)cc1 (stereo not given) | -5.9 | 10.7 | -5.3 | -7.8 | -10.4
CC(C)CN1CCN(Cc2cnc(N3CCOCC3)s2)CC1CCO (stereo not given) | -8.4 | -8.4 | -3.5 | -18.1 | -7.4
O=C(NCc1cccc(Cl)c1)c1ccc2nc[nH]c2c1 | 0.4 | 2.7 | -5.4 | 8.7 | -3.9
COc1ccc(NCc2cc3ccccc3[nH]c2=O)cc1 | -13.1 | 68.1 | -3.0 | -2.8 | -18.9
SMILES | GPR7 antagonist | OX1R antag-1 | GalR3 antagonist | CHO parental Ca | OX1R antag-2
O=C1NC(=O)C(c2ccccc2)(c2ccc(Cl)cc2Cl)N1 (stereo not given) | nt | nt | -5.5 | nt | nt
Cc1cc(C)c(NC(=O)CC(C)(C)C)c(Cl)c1 | -4.2 | -3.4 | 0.7 | -9.9 | 4.0
Nc1nc(-c2cccnc2)nc2sc3c(c12)CCCC3 | 5.8 | 69.8* | -3.4 | -9.3 | -9.8
Cc1ccc(C)c(NC(=S)NNc2ccc(F)cc2F)c1 | 18.2 | 16.7 | -4.3 | 70.7* | 83.4*
Nc1ncnc2c1ncn2[C@H]1C[C@H](O)[C@@H](CO)O1 | -2.7 | 16.6 | -0.8 | -9.6 | -11.5
CN(C)Cc1c(O)ccc2cc(-c3nc4ccccc4n3C)c(=O)oc12 | -13.8 | 43.3* | -4.8 | 7.4 | -11.9
COc1ccccc1NCCC(=O)OCC(=O)Nc1ccccc1Cl | nt | 8.8 | -4.7 | -15.2 | -21.8
O=C(N=C1SC2CS(=O)(=O)CC2N1Cc1ccccc1Cl)C1CC1 (stereo not given) | -3.8 | 10.7 | 2.2 | 4.4 | -22.4
Cn1cc([N+](=O)[O-])c(C(=O)Nc2ccc(C(=O)N3CCCCC3)cc2)n1 | -3.1 | 73.3* | 0.5 | -10.0 | -16.3
CCOc1ccc(C(=O)OCC(=O)Nc2ccc(SC(F)F)cc2)cc1OCC | -9.3 | 8.0 | -4.1 | 25.2* | -6.4
CNC(=O)c1cc2cccc(OC)c2oc1=O | -7.2 | 41.9 | 0.7 | -5.4 | -6.1
O=C(NC1CCCCC1)C(c1ccccc1)N(Cc1ccco1)C(=O)c1csnn1 (stereo not given) | 12.9 | 45.6 | -7.5 | -4.6 | -48.1
COCCNC(=O)C(c1ccc(C)cc1)N(CCOC)C(=O)CCC(=O)Nc1ccccn1 (stereo not given) | -6.1 | 13.4 | -2.5 | -7.8 | -18.4
Cc1ccc(NC(=O)COC(=O)Cn2cnc3ccccc32)c([N+](=O)[O-])c1 | -12.9 | 74.3* | -4.0 | 38.3* | 20.2
COC(=O)c1csc(S(=O)(=O)N2CCOCC2)c1OC | -7.3 | -3.1 | 5.3 | 0.0 | -1.7
CCCc1nc2nc(C)c(NS(=O)(=O)c3ccc([N+](=O)[O-])cc3)c(=O)n2[nH]1 | 10.2 | 49.7* | -5.0 | -5.4 | -53.9
Cc1ccc(S(=O)(=O)NCC2CCC(C(=O)NCCCOC(C)C)CC2)cc1 (stereo not given) | 9.2 | 7.9 | nt | -12.7 | -6.6
N#C/C(=C\c1ccc(N2CCCCC2)o1)C(=O)Nc1cccc(Br)c1 | 11.0 | 31.1 | -4.9 | 82.7* | 91.9*
CN(C)C(CNc1ccc(S(C)(=O)=O)cc1[N+](=O)[O-])Cc1ccccc1 (stereo not given) | -3.4 | 42.9* | -3.0 | -21.1 | -20.4
O=C(OCCNc1nc(-c2ccccc2)nc2ccccc12)c1ccncc1 | 1.6 | 57.3* | -5.4 | -4.4 | 6.7
C#CCN(C)Cc1ccccc1 | -11.5 | 14.1 | 2.6 | 0.2 | 5.0
O=C1N=C(N2CCOCC2)S/C1=C\c1cccnc1 | -15.1 | 36.7* | -0.3 | 6.8 | -3.5
N#CC1=C(N)Nc2ncnn2C1c1ccccc1 (stereo not given) | 1.6 | 6.6 | nt | 3.2 | -2.7
COc1cccc(CN(C)C(=O)c2cccc(S(=O)(=O)N3CCN(c4ccc(F)cc4)CC3)c2)c1OC | nt | 35.6 | -4.5 | 35.4* | 13.3
O=C(N/N=C/c1cn(-c2cccs2)nc1-c1ccccc1)c1ccc(O)cc1 | -9.1 | 65.3* | -2.8 | -23.7 | 7.8
COc1ccccc1CCNC(=O)c1cnn2c(C(F)F)cc(C)nc12 | -0.7 | 23.1 | 3.0 | -16.3 | -44.7

Bioassay records: PubChem BioAssay, The Scripps Research Institute Molecular Screening Center
